The IC50 is the concentration at which inhibition is half-maximal. One may read the Tmax as the time at which the peak concentration occurs. The term AUC(0-t) denotes exposure summed from dosing to a finite time, without extrapolation to infinity. Low values mean less exposure, high ones more exposure. Broadly, the Cmax is the highest concentration seen after dosing. As a reminder, the AUC(0-inf) is total exposure, with the tail of the curve extrapolated. High values mean more exposure, low ones less exposure. As usually defined, the MRT is a mean duration of stay, worked out from the concentration-time curve. In general, half-life refers to how long it takes for the measured level to halve. Usually bioavailability stands for the share of a dose that reaches the circulation, judged against a reference dose that is usually intravenous. A higher bioavailability goes with good availability.

Where only a bound is given, the exact number is not on record here.

The target of series [1] is Kynurenine 3-monooxygenase (Mus musculus, UniProt Q91WN4). Description: Inhibition of C57BL/6J mouse KMO assessed as 3-hydroxykynurenine formation preincubated for 5 mins using 100 uM kynurenine as substrate by LC-MS/MS analysis in presence of 3 mg/ml plasma protein. The method, boiled down:
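Liver mitochondrial KMO (mouse C57 BL/6J or human), 0.3 mg protein/mL in 100 mM potassium phosphate pH 7.4, 200 µM NADPH, NADPH-regenerating system, plus 3 mg/mL plasma protein. Compound pre-incubated 5 min at 25°C; 100 µM kynurenine started reaction for 40 min (mouse) or 60 min (human); TCA stop; 3-hydroxykynurenine by LC-MS/MS. IC50 from 8-point 3-fold series, triplicates, n≥2.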

Series [2] in a line: Tmax in C57BL/6N mouse at 0.05 mg/kg, po administered via gavage by LC-MS/MS analysis. It counts as ADME, organism-based. Also noted: dose 0.05 mg/kg, route oral. The conditions noted are these: in vivo. In a few lines: (§1)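 Male C57BL/6N mice dosed by oral gavage (10 mL/kg) as fine suspensions in 10% hydroxypropyl-β-cyclodextrin in 50 mM phosphate buffer pH 7; dose formulations verified by LC-MS/MS. Plasma analysed by LC-MS/MS; composite non-compartmental parameters from mean concentrations (n=3 per time point), C0 set to zero. %F = dose-normalised po AUCinf over dose-normalised iv AUCinf, only within linear range.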

Series [3] can be described thus: Volume of distribution at steady state in C57BL/6N mouse at 5 mg/kg, iv administered as single dose by LC-MS/MS analysis. The class given is ADME, organism-based. Also noted: dose 5 mg/kg, route intravenous. The conditions noted are these: in vivo, read-out: Vdss. The method, boiled down: (§2)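 Male C57BL/6N mice given 5 mg/kg iv bolus as 1 mg/mL filtered solution in DMSO:PEG400:water 10:50:40. Plasma extracted with acidified acetonitrile (diclofenac IS), analysed by LC-MS/MS. Composite non-compartmental parameters from mean concentrations (n=3 per time point); C0 back-extrapolated from first two points; kel from at least last three concentrations.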

A short description of series [4]: AUClast in C57BL/6N mouse at 0.05 mg/kg, po administered via gavage by LC-MS/MS analysis. It counts as ADME, organism-based. On the set-up: time 0 - last, dose 0.05 mg/kg, route oral. Conditions: plasma. In a few lines: (§3)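 Male C57BL/6N mice were dosed by oral gavage at 10 mL/kg with a fine suspension in 10% hydroxypropyl-β-cyclodextrin in 50 mM phosphate buffer, pH 7. Plasma was taken at non-serial time points (n=3 per time point), extracted with 0.1% formic acid in acetonitrile containing diclofenac as internal standard, and quantified by UPLC-MS/MS. Composite non-compartmental parameters came from mean concentrations; AUClast by linear trapezoid, kel from at least three terminal points.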

Series [5] is described as follows: AUClast in C57BL/6N mouse treated with JM6 (containing <0.4% Ro-61-8048) at 10 mg/kg, po and Ro-61-8048 at 0.05 mg/kg, po drugs administered via gavage by LC-MS/MS analysis. On the set-up: dose 10 mg/kg, time 0 - last, route oral. The class given is ADME, organism-based. The conditions noted are these: plasma. In a few lines:
as §3

For series [6], the system named is Mus musculus. The series can be described thus: Dose normalised AUC in C57BL/6N mouse at 5 mg/kg, iv administered as single dose by LC-MS/MS analysis. It counts as ADME, organism-based. Also noted: dose 5 mg/kg, route intravenous. Conditions: in vivo. The method, boiled down:
(§4)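 Single intravenous bolus of 5 mg/kg to male C57BL/6N mice, given as a filtered 1 mg/mL solution in DMSO:PEG400:water 10:50:40 (v/v). Plasma was extracted in acidified acetonitrile with diclofenac as internal standard and analysed by UPLC-MS/MS. Non-compartmental analysis used mean concentrations (n=3 per time point), with C0 back-extrapolated from the first two samples. AUCinf = AUClast + Ct/kel.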

Series [7] can be described thus: Cmax in mouse at 25 mg/kg/day, po. It counts as ADME, organism-based. Conditions: in vivo. On the set-up: dose 25 mg/kg/day, route oral.
The subject of series [8] is Mus musculus. The series can be described thus: Dose normalised Cmax in C57BL/6N mouse at 0.05 mg/kg, po administered via gavage by LC-MS/MS analysis. The class given is ADME, organism-based. Conditions: in vivo. Also noted: dose 0.05 mg/kg, route oral. The method, boiled down: as §3
Series [9] is described as follows: AUC(infinity) in C57BL/6N mouse at 5 mg/kg, iv administered as single dose by LC-MS/MS analysis. The conditions noted are these: plasma. The class given is ADME, organism-based. On the set-up: time infinity, dose 5 mg/kg, route intravenous. In a few lines:
as §4

A short description of series [10]: Mean residence time in C57BL/6N mouse at 5 mg/kg, iv administered as single dose by LC-MS/MS analysis. The class given is ADME, organism-based. Also noted: dose 5 mg/kg, route intravenous. The conditions noted are these: in vivo. The method, boiled down:
as §2

Series [11] in a line: Half life in C57BL/6N mouse at 5 mg/kg, iv administered as single dose by LC-MS/MS analysis. The class given is ADME, organism-based. On the set-up: dose 5 mg/kg, route intravenous. The conditions noted are these: in vivo. In a few lines:
as §4

Series [12] can be described thus: Plasma protein binding in mouse at 5 and 20 uM for 6 hrs by LC-MS/MS analysis. The class given is ADME, cell-free. The conditions noted are these: read-out: PPB. In a few lines: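 Equilibrium dialysis: plasma fortified in triplicate (5 and 20 µM rat and mouse; 10 µM human) on donor side, PBS on receiver side; 37°C, 200 rpm, 6 h; both sides by LC-MS/MS.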
The nature of series [13]: AUClast in C57BL/6N mouse at 5 mg/kg, iv administered as single dose by LC-MS/MS analysis. The class given is ADME, organism-based. Also noted: time 0 - last, dose 5 mg/kg, route intravenous. Conditions: plasma. In a few lines:
as §4

Series [14] has as its target Kynurenine 3-monooxygenase (Homo sapiens, UniProt O15229). Description: Inhibition of KMO (unknown origin).
Series [15] concerns Mus musculus. Description: Cmax in C57BL/6N mouse at 10 mg/kg, po administered via gavage containing <0.4% Ro-61-8048 by LC-MS/MS analysis. It counts as ADME, organism-based. On the set-up: dose 10 mg/kg, route oral. Conditions: in vivo. In a few lines: as §3
Series [16] is described as follows: Mean residence time in C57BL/6N mouse at 5 mg/kg, iv administered as single dose containing <0.4% Ro-61-8048 by LC-MS/MS analysis. The conditions noted are these: in vivo. It counts as ADME, organism-based. On the set-up: dose 5 mg/kg, route intravenous. The method, boiled down:
(§5)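 Male C57BL/6N mice given 5 mg/kg iv bolus (1 mg/mL, DMSO:PEG400:water 10:50:40, filtered); dosed material carried Ro-61-8048 as impurity, which was also quantified in plasma. LC-MS/MS after acetonitrile/formic acid extraction; composite non-compartmental analysis of mean concentrations (n=3 per time point), C0 back-extrapolated, kel from ≥3 terminal points.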

In series [17] the test system is Mus musculus. The series can be described thus: Dose normalised AUC in C57BL/6N mouse at 10 mg/kg, po administered via gavage containing <0.4% Ro-61-8048 by LC-MS/MS analysis. It counts as ADME, organism-based. Also noted: dose 10 mg/kg, route oral. The conditions noted are these: in vivo. The method, boiled down: as §3
Series [18] is described as follows: Oral bioavailability in C57BL/6N mouse treated with JM6 (containing <0.4% Ro-61-8048) at 9 mg/kg and Ro-61-8048 at 1 mg/kg drugs administered via gavage by LC-MS/MS analysis. It counts as ADME, organism-based. Conditions: in vivo. In a few lines:
as §1

Series [19] in a line: Half life in C57BL/6N mouse at 5 mg/kg, iv administered as single dose containing <0.4% Ro-61-8048 by LC-MS/MS analysis. The class given is ADME, organism-based. Also noted: dose 5 mg/kg, route intravenous. The conditions noted are these: in vivo. In a few lines:
as §4

The subject of the next series is Liver. The series can be described thus: Metabolic stability in mouse liver microsomes assessed as half life at 1 uM after 5 to 40 mins by LC-MS/MS analysis. For orientation: Liver microsomes are a subcellular fraction often used to study metabolism.
Series [20] in a line: Half life in simulated gastric fluid of pH 1.2 at 10 uM after 2 and 4 hrs by LC-UV analysis. It counts as ADME. The method, boiled down:
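Compound at 10 µM was shaken at about 25 °C in simulated gastric fluid (2 g/L NaCl, 3.2 g/L pepsin, 0.7% HCl, pH 1.2) and in pepsin-free gastric buffer. Aliquots were taken at 0, 2 and 4 h, diluted into DMSO, and analysed immediately by LC-UV at 254 nm.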

Series [21] is described as follows: AUClast in C57BL/6N mouse at 5 mg/kg, iv administered as single dose containing <0.4% Ro-61-8048 by LC-MS/MS analysis. It counts as ADME, organism-based. On the set-up: time 0 - last, dose 5 mg/kg, route intravenous. Conditions: plasma. The method, boiled down: as §4
A short description of series [22]: Volume of distribution at steady state in C57BL/6N mouse at 5 mg/kg, iv administered as single dose containing <0.4% Ro-61-8048 by LC-MS/MS analysis. The conditions noted are these: in vivo, read-out: Vdss. It counts as ADME, organism-based. On the set-up: dose 5 mg/kg, route intravenous. The method, boiled down:
as §5

Series [23] in a line: Cmax in mouse at 10 mg/kg, po. It counts as ADME, organism-based. Conditions: in vivo. On the set-up: dose 10 mg/kg, route oral.

Sequence of Kynurenine 3-monooxygenase (Homo sapiens, UniProt O15229) (O15229 whole entry): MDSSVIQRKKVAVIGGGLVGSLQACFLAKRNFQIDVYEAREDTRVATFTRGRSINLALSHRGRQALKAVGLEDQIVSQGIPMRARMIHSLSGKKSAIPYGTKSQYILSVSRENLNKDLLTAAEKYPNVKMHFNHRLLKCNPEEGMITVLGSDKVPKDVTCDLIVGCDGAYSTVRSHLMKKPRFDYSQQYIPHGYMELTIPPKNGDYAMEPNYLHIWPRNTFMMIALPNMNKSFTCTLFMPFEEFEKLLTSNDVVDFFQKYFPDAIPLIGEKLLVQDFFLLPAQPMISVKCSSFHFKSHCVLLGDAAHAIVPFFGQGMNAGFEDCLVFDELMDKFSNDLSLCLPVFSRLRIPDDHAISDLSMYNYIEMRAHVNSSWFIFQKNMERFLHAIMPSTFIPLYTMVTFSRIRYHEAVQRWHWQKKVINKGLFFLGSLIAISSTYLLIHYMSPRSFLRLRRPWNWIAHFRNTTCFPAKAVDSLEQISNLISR
Sequence of Kynurenine 3-monooxygenase (Mus musculus, UniProt Q91WN4) (Q91WN4 whole entry): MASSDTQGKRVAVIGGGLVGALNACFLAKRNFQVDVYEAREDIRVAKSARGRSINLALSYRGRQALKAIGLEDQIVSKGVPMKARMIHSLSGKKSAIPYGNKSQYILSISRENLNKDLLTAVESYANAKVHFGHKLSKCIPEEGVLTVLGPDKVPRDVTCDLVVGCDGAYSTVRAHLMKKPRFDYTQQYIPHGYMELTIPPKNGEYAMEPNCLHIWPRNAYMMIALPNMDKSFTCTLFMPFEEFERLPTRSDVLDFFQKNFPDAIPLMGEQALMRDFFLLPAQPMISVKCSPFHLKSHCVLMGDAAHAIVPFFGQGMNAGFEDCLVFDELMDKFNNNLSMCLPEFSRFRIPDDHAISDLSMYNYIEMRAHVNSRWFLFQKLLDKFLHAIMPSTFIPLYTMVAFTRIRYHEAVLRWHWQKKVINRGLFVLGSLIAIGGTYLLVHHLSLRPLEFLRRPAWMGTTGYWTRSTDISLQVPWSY

With `COc1ccc(S(=O)(=O)Nc2nc(-c3cccc([N+](=O)[O-])c3)cs2)cc1OC`, the concentration for half-maximal inhibition (IC50) in series [1] is no less than 12 µM. Besides, the Tmax in [2] came to 30 min. Besides, the Vd in [3] turned out to be 0.15 L/kg. For the same compound, the AUC(0-t) in [4] stood at 4.3 µM·h; in [5] it was 4.9 µM·h; in series [13], 510 µM·h. The AUC/dose with Mus musculus [6] stood at 130000 nM·kg·h/mg. Also, in series [7], the peak level (Cmax) was 280 nM. The compound also yielded a Cmax/dose in the series with Mus musculus [8] of 11 µM. In series [9], this compound showed an AUC(0-inf) of 550 µM·h. In addition, the MRT in series [10] came out at 8.3 h. For the same compound, in [11], the half-life was 390 min. For the same compound, in series [12], the fraction unbound at 6 h was less than 0.01.
In series [14], `COc1ccc(S(=O)(=O)Nc2nc(-c3cccc([N+](=O)[O-])c3)c(CN3CCCCC3)s2)cc1OC` gave an IC50 of 4 µM. Besides, the Cmax in the series on Mus musculus [15] stood at 100 nM; in series [23], 1100 nM. This compound also had an MRT in series [16] of 12 min. In addition, the AUC/dose with Mus musculus [17] was 110 nM·kg·h/mg. Also, in [18], the bioavailability came out at 7.8%. In [19], the half-life is 43.2 min. The t1/2 in the series on Liver stood at 12 min. For the same compound, the AUC(0-t) was 1.3 µM·h in series [5] and 5.2 µM·h in series [21]. In [20], this compound came in with a half-life at 10 µM greater than 1080 min. In addition, the Vd in series [22] was found to be 0.37 L/kg.

The values above are taken from ChEMBL document CHEMBL3526063, “Metabolism and pharmacokinetics of JM6 in mice: JM6 is not a prodrug for Ro-61-8048” (Drug Metab Dispos, 2012).
